From ChEMBL document CHEMBL2146415, “Antibacterial activities of Groebke-Blackburn-Bienaymé-derived imidazo[1,2-a]pyridin-3-amines” (Bioorg Med Chem, 2012)
In brackets after ≈: the same amount, converted by molar mass. Activity calls are given as the source filed them. No cut-off for these calls is given here.

Experiments:
[1] = system: Staphylococcus aureus; assay: Bacteriostatic activity against wild type Staphylococcus aureus ATCC 13709 at 100 ug/mL by CLSI broth microdilution method; type: functional, organism-based
[2] = target: T1, Toll-like receptor 7 (Homo sapiens) (UniProt Q9NYK1); assay: Antagonist activity at TLR7 expressed in HEK293 cells co-transfected with NF-kappaB/sAP gene assessed as inhibition of gardiquimod-induced NF-kappaB activation up to 250 uM by reporter gene assay; type: functional, cell-based
T1 sequence (whole entry): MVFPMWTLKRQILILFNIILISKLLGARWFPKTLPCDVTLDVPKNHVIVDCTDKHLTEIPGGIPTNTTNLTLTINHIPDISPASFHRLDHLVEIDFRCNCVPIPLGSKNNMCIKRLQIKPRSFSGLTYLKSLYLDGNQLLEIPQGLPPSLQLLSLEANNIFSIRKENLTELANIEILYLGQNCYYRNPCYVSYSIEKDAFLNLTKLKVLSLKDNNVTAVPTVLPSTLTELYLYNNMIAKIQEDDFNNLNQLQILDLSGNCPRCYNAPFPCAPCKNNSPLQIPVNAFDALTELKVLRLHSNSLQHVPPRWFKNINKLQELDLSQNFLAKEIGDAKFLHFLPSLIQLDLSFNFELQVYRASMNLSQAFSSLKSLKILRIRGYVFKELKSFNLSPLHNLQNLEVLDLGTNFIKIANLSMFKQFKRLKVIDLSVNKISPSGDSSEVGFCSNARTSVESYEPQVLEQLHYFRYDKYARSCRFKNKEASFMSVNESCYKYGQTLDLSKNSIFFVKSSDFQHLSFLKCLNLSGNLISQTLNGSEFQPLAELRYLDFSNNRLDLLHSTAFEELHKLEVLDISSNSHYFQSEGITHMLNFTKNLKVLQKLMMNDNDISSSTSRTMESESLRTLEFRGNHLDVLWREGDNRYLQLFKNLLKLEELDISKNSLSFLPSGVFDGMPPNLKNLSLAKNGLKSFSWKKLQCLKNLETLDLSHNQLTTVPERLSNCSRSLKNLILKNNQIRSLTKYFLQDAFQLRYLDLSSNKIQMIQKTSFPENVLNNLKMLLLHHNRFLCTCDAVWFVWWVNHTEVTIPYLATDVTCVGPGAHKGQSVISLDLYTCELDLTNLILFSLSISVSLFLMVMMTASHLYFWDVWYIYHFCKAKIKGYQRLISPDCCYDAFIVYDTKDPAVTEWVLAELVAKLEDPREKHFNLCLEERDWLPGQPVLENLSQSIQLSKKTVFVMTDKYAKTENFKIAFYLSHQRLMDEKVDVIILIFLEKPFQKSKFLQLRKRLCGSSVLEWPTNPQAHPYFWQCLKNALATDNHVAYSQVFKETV

[3] = target: T1, Toll-like receptor 7 (Homo sapiens); assay: Agonist activity at human TLR7 expressed in HEK293 cells co-transfected with NF-kappaB/sAP gene assessed as induction of NF-kappaB activation up to 250 uM by reporter gene assay; type: functional, cell-based
[4] = system: Staphylococcus aureus; assay: Bacteriostatic activity against wild type Staphylococcus aureus ATCC 13709 by CLSI broth microdilution method; type: functional
Outline: (§1)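 MIC was determined by CLSI broth microdilution in non-cation-supplemented Mueller-Hinton broth, using OD600 0.5 cultures diluted 10-fold and 2-fold compound dilutions, overnight at 37°C, A600 read-out.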

[5] = system: Staphylococcus aureus; assay: Bacteriostatic activity against methicillin resistant Staphylococcus aureus ATCC 33591 by CLSI broth microdilution method; type: functional
[6] = system: Streptococcus pyogenes; assay: Bacteriostatic activity against Streptococcus pyogenes clinical isolate by CLSI broth microdilution method; type: functional; outline: as §1
[7] = system: Staphylococcus epidermidis; assay: Bacteriostatic activity against coagulase negative Staphylococcus epidermidis ATCC 35983 by CLSI broth microdilution method; type: functional; outline: as §1
[8] = system: Staphylococcus aureus; assay: Bactericidal activity against methicillin resistant Staphylococcus aureus ATCC 33591 by broth microdilution method; type: functional, organism-based
Outline: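 MBC by microdilution subculture: 0.5 μL from each well of the parent MIC plate (MRSA ATCC 33591) diluted into 80 μL fresh Mueller-Hinton broth, incubated overnight at 37°C, absorbance read at 600 nm.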

[9] = system: Escherichia coli; assay: Antibacterial activity against Escherichia coli ATCC 9637 in presence of 6.6 ug/mL polymyxin B […]; type: functional, organism-based
Outline: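 Broth microdilution per CLSI. Mid-log cultures in non-cation-supplemented Mueller-Hinton broth were adjusted to OD600 0.5, diluted 10-fold, and added to equal volumes of 2-fold serially diluted compound. Plates were sealed and incubated overnight at 37°C, then read at A600. MIC was the lowest concentration inhibiting growth. Reference antibiotics were run alongside.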

[10] = Chemical stability in aqueous solution of the compound assessed as N-dealkylated compound formation after 2 weeks by LC-MS analysis; type: physicochemical; details: buffer, 336 h

## c1ccc(CNc2c(-c3c4ccccc4cc4ccccc34)nc3ccccn23)cc1
[1]
  Activity: inactive
[2]
  Activity: inactive
[3]
  Activity: inactive

## CCCCCCCCNc1c(-c2c3ccccc3cc3ccccc23)nc2ccccn12
[4]
  MIC: 7.81 µg/mL (≈ 18.5 µM)

## c1ccc2c(-c3nc4ncccn4c3NC3CCCCC3)c3ccccc3cc2c1
[4]
  MIC: 15.6 µg/mL (≈ 39.8 µM)

## CCCCCCCCN(CCCCCCCC)c1c(-c2c3ccccc3cc3ccccc23)nc2ccccn12
[4]
  MIC: 31.2 µg/mL (≈ 58.5 µM)

## CC(C)(C)CC(C)(C)Nc1c(-c2cc3cccc4ccc5cccc2c5c43)nc2ccccn12
[4]
  MIC: 15.6 µg/mL (≈ 35.1 µM)

## c1ccc(-c2nc3cnccn3c2NC2CCCCC2)cc1
[1]
  Activity: inactive
[2]
  Activity: inactive
[3]
  Activity: inactive

## CC(C)(C)CC(C)(C)Nc1c(-c2c3ccccc3c(Cl)c3ccccc23)nc2ccccn12
[4]
  MIC: 7.81 µg/mL (≈ 17.1 µM)

## c1ccc2c(-c3nc4ccccn4c3NC3CCCCC3)cccc2c1
[5]
  MIC: 15.6 µg/mL (≈ 45.7 µM)
[2]
  Activity: inactive
[3]
  Activity: inactive
[4]
  MIC: 7.81 µg/mL (≈ 22.9 µM)

## C[Si](C)(C)CNc1c(-c2c3ccccc3cc3ccccc23)nc2ccccn12
[4]
  MIC: 15.6 µg/mL (≈ 39.5 µM)

## CC(C)(C)Nc1c(-c2cccc3ccccc23)nc2ccccn12
[5]
  MIC: 31.2 µg/mL (≈ 99.1 µM)
[6]
  MIC: < 10 µg/mL
[2]
  Activity: inactive
[3]
  Activity: inactive
[4]
  MIC: 62.5 µg/mL (≈ 198 µM)

## O=C(Nc1c(-c2c3ccccc3cc3ccccc23)nc2ccccn12)C(F)(F)F
[4]
  MIC: 62.5 µg/mL (≈ 154 µM)

## CC(C)(C)CC(C)(C)Nc1c(-c2c3ccccc3cc3ccccc23)nc2ccc(Br)cn12
[4]
  MIC: 15.6 µg/mL (≈ 31.2 µM)

## CCCCCNc1c(-c2c3ccccc3cc3ccccc23)nc2ccccn12
[5]
  MIC: 7.81 µg/mL (≈ 20.6 µM)
[4]
  MIC: 3.91 µg/mL (≈ 10.3 µM)

## COc1ccc(Nc2c(-c3c4ccccc4cc4ccccc34)nc3ccccn23)cc1
[1]
  Activity: inactive

## CC(C)(C)Nc1c(-c2c3ccccc3cc3ccccc23)nc2ccc(NCCCCCCCCN)cn12
[5]
  MIC: 7.81 µg/mL (≈ 15.4 µM)
[4]
  MIC: 3.91 µg/mL (≈ 7.7 µM)

## CC(C)(C)Nc1c(-c2c3ccccc3cc3ccccc23)nc2ccccn12
[5]
  MIC: 3.91 µg/mL (≈ 10.7 µM)
[7]
  MIC: 7.81 µg/mL (≈ 21.4 µM)
[6]
  MIC: < 10 µg/mL
[2]
  Activity: inactive
[3]
  Activity: inactive
[8]
  Activity: inactive
[9]
  Activity: inactive
[4]
  MIC: 3.91 µg/mL (≈ 10.7 µM)

## Nc1cccn2c(NC3CCCCC3)c(-c3c4ccccc4cc4ccccc34)nc12
[4]
  MIC: 15.6 µg/mL (≈ 38.4 µM)

## c1ccc(Cc2nc3ccccn3c2NC2CCCCC2)cc1
[1]
  Activity: inactive
[2]
  Activity: inactive
[3]
  Activity: inactive

## c1ccc(CNc2c(Cc3ccccc3)nc3ccccn23)cc1
[1]
  Activity: inactive
[2]
  Activity: inactive
[3]
  Activity: inactive

## CCCC(C)Nc1c(-c2c3ccccc3cc3ccccc23)nc2ccccn12 (configuration not stated)
[5]
  MIC: 3.91 µg/mL (≈ 10.3 µM)
[4]
  MIC: 7.81 µg/mL (≈ 20.6 µM)

## c1ccc2c(-c3nc4cnccn4c3NC3CCCCC3)c3ccccc3cc2c1
[2]
  Activity: inactive
[3]
  Activity: inactive
[4]
  MIC: 7.81 µg/mL (≈ 19.9 µM)

## CC(C)(C)Nc1c(-c2ccccc2)nc2cnccn12
[1]
  Activity: inactive
[2]
  Activity: inactive
[3]
  Activity: inactive

## c1ccc(-c2nc3ccccn3c2NC2CCCCC2)cc1
[1]
  Activity: inactive
[2]
  Activity: inactive
[3]
  Activity: inactive

## c1ccc2c(-c3nc4cnccn4c3NC3CCCCC3)cccc2c1
[1]
  Activity: inactive
[2]
  Activity: inactive
[3]
  Activity: inactive

## CC(C)(C)Nc1c(-c2cccc3ccccc23)nc2cnccn12
[1]
  Activity: inactive
[2]
  Activity: inactive
[3]
  Activity: inactive

## c1ccc(CNc2c(-c3c4ccccc4cc4ccccc34)nc3cnccn23)cc1
[1]
  Activity: inactive
[2]
  Activity: inactive
[3]
  Activity: inactive

## CC(C)(C)Nc1c(Cc2ccccc2)nc2ccccn12
[1]
  Activity: inactive
[2]
  Activity: inactive
[3]
  Activity: inactive

## CCCCNc1c(-c2c3ccccc3cc3ccccc23)nc2ccccn12
[5]
  MIC: 7.81 µg/mL (≈ 21.4 µM)
[4]
  MIC: 3.91 µg/mL (≈ 10.7 µM)

## CC(C)Nc1c(-c2c3ccccc3cc3ccccc23)nc2ccccn12
[5]
  MIC: 15.6 µg/mL (≈ 44.4 µM)
[4]
  MIC: 15.6 µg/mL (≈ 44.4 µM)

## CC(C)(C)Nc1c(-c2c3ccccc3cc3ccccc23)nc2cnccn12
[1]
  Activity: inactive
[2]
  Activity: inactive
[3]
  Activity: inactive

## CC(C)(C)Nc1c(-c2c3ccccc3c(NCCCCCCCCN)c3ccccc23)nc2ccccn12
[5]
  MIC: 15.6 µg/mL (≈ 30.8 µM)
[4]
  MIC: 7.81 µg/mL (≈ 15.4 µM)

## c1ccc(CNc2c(-c3cccc4ccccc34)nc3cnccn23)cc1
[1]
  Activity: inactive
[2]
  Activity: inactive
[3]
  Activity: inactive

## CC(C)(C)Nc1c(-c2c3ccccc3cc3ccccc23)nc2ccc(Br)cn12
[4]
  MIC: 15.6 µg/mL (≈ 35.2 µM)

## CC(C)(C)Nc1c(-c2c3ccccc3c(Cl)c3ccccc23)nc2ccccn12
[4]
  MIC: 7.81 µg/mL (≈ 19.5 µM)

## c1ccc(CNc2c(-c3ccccc3)nc3ccccn23)cc1
[1]
  Activity: inactive
[2]
  Activity: inactive
[3]
  Activity: inactive

## c1ccc(CNc2c(-c3ccccc3)nc3cnccn23)cc1
[1]
  Activity: inactive
[2]
  Activity: inactive
[3]
  Activity: inactive

## Clc1nccn2c(NC3CCCCC3)c(-c3c4ccccc4cc4ccccc34)nc12
[1]
  Activity: inactive

## c1ccc(CNc2c(Cc3ccccc3)nc3cnccn23)cc1
[1]
  Activity: inactive
[2]
  Activity: inactive
[3]
  Activity: inactive

## CC(C)(C)Nc1c(Cc2ccccc2)nc2cnccn12
[1]
  Activity: inactive
[2]
  Activity: inactive
[3]
  Activity: inactive

## Nc1c(-c2c3ccccc3cc3ccccc23)nc2ccccn12
[1]
  Activity: inactive

## CN(C)CCCNc1c2ccccc2c(-c2nc3ccccn3c2NC(C)(C)CC(C)(C)C)c2ccccc12
[4]
  MIC: 3.91 µg/mL (≈ 7.49 µM)

## CC(C)(C)CC(C)(C)Nc1c(-c2cc3ccccc3c3ccccc23)nc2ccccn12
[4]
  MIC: 7.81 µg/mL (≈ 18.5 µM)

## c1ccc(Cc2nc3cnccn3c2NC2CCCCC2)cc1
[1]
  Activity: inactive
[2]
  Activity: inactive
[3]
  Activity: inactive

## c1ccc(CNc2c(-c3cccc4ccccc34)nc3ccccn23)cc1
[2]
  Activity: inactive
[3]
  Activity: inactive
[4]
  MIC: 15.6 µg/mL (≈ 44.7 µM)

## CN(C)CCCNc1c2ccccc2c(-c2nc3ccccn3c2NC(C)(C)CC(C)(C)C)c2ccccc12.Cl
[10]
  Stability: Unstable

## Cc1cccc(Cl)c1Nc1c(-c2c3ccccc3cc3ccccc23)nc2ccccn12
[1]
  Activity: inactive

## c1ccc2c(-c3nc4ccccn4c3NC3CCCCC3)c3ccccc3cc2c1
[5]
  MIC: 3.91 µg/mL (≈ 9.99 µM)
[7]
  MIC: 7.81 µg/mL (≈ 19.9 µM)
[6]
  MIC: < 10 µg/mL
[2]
  Activity: inactive
[3]
  Activity: inactive
[4]
  MIC: 3.91 µg/mL (≈ 9.99 µM)

## c1ccc2c(-c3nc4ccccn4c3NC34CC5CC(CC(C5)C3)C4)c3ccccc3cc2c1
[4]
  MIC: 15.6 µg/mL (≈ 35.2 µM)

## CN(C)CCCNc1ccc2nc(-c3c4ccccc4cc4ccccc34)c(NC(C)(C)CC(C)(C)C)n2c1
[4]
  MIC: 3.91 µg/mL (≈ 7.49 µM)

## CN(C)CCCNc1ccc2nc(-c3c4ccccc4cc4ccccc34)c(NC(C)(C)CC(C)(C)C)n2c1.Cl
[10]
  Stability: Unstable

## CC(C)(C)CC(C)(C)Nc1c(-c2ccc(-c3ccccc3)cc2)nc2ccccn12
[1]
  Activity: inactive

## CC(C)(C)CC(C)(C)Nc1c(-c2c3ccccc3cc3ccccc23)nc2ccccn12
[5]
  MIC: 3.91 µg/mL (≈ 9.27 µM)
[8]
  Activity: inactive
[4]
  MIC: 3.91 µg/mL (≈ 9.27 µM)
